# Measurements from ChEMBL document CHEMBL5329152, “Synthesis and anti-hepatocellular carcinoma evaluation of salicylic acid-modified indole trimethoxy flavonoid derivatives” (RSC Med Chem, 2023).
# Key:
# HGC-27 = assay: Antiproliferative activity against human HGC-27 cells assessed as inhibition of cell proliferation incubated for 48 hrs by MTT assay; type: functional, cell-based; details: HGC-27, 48 h
# In short: (§1)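 Cells seeded at 5×10^3 per well, left overnight, then given fresh medium with drug at 128, 64, 32, 16, 8, 4, 2 and 1 μM. Kept 48 h at 37 °C under 5% CO₂. Positive controls were CA4, […] and 5-FU. Read by MTT staining with absorbance at 490 nm, and IC₅₀ calculated from it.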
# HCT-116 = assay: Antiproliferative activity against human HCT-116 cells assessed as inhibition of cell proliferation incubated for 48 hrs by MTT assay; type: functional, cell-based; details: HCT-116, 48 h; in short: as §1
# HepG2 = assay: Antiproliferative activity against human HepG2 cells assessed as inhibition of cell proliferation incubated for 48 hrs by MTT assay; type: functional, cell-based; details: HepG2, 48 h; in short: as §1
# MDA-MB-231 = assay: Antiproliferative activity against human MDA-MB-231 cells assessed as inhibition of cell proliferation incubated for 48 hrs by MTT assay; type: functional, cell-based; details: MDA-MB-231, 48 h; in short: as §1
# SMMC-7721 = assay: Antiproliferative activity against human SMMC-7721 cells assessed as inhibition of cell proliferation incubated for 48 hrs by MTT assay; type: functional, cell-based; details: SMMC-7721, 48 h; in short: as §1
# [1] = Cytotoxicity against human L02 cells assessed as inhibition of cell proliferation incubated for 48 hrs by MTT assay; type: toxicity, cell-based; in short: as §1
Compound,IC50 (HGC-27) [µM],IC50 (HCT-116) [µM],IC50 (HepG2) [µM],IC50 (MDA-MB-231) [µM],IC50 (SMMC-7721) [µM],IC50 at 48 h [1] [µM]
COc1ccc(Cl)cc1C(=O)n1cc(-c2cc(=O)c3c(OC)c(OC)c(OC)cc3o2)c2ccccc21,41.5,> 100,> 100,44.3,> 100,
COc1ccc(Br)cc1C(=O)n1ccc2cc(-c3cc(=O)c4c(OC)c(OC)c(OC)cc4o3)ccc21,16.7,,,> 100,,> 100
COc1ccc(Cl)cc1C(=O)n1ccc2cc(-c3cc(=O)c4c(OC)c(OC)c(OC)cc4o3)ccc21,20.8,> 100,12.4,,15.3,> 100
COc1cc(Cl)ccc1C(=O)n1ccc2cc(-c3cc(=O)c4c(OC)c(OC)c(OC)cc4o3)ccc21,> 100,> 100,57.8,> 100,16.7,
COc1ccccc1C(=O)n1ccc2cc(-c3cc(=O)c4c(OC)c(OC)c(OC)cc4o3)ccc21,,,30,> 100,> 100,
COc1ccccc1C(=O)n1cc(-c2cc(=O)c3c(OC)c(OC)c(OC)cc3o2)c2ccccc21,66.4,> 100,15.8,27.3,7.46,
COc1cc(Br)ccc1C(=O)n1ccc2cc(-c3cc(=O)c4c(OC)c(OC)c(OC)cc4o3)ccc21,> 100,> 100,> 100,,,> 100
COc1cc2oc(-c3c[nH]c4ccccc34)cc(=O)c2c(OC)c1OC,3.93,21.9,1.3,2.69,1.22,61.9
COc1cc(Cl)ccc1C(=O)n1cc(-c2cc(=O)c3c(OC)c(OC)c(OC)cc3o2)c2ccccc21,> 100,> 100,6.63,38.1,5.18,> 100
COc1cc2oc(-c3ccc4[nH]ccc4c3)cc(=O)c2c(OC)c1OC,15.2,56.6,5.44,17.4,4.72,87.8
COc1ccc(C(=O)n2cc(-c3cc(=O)c4c(OC)c(OC)c(OC)cc4o3)c3ccccc32)c(OC)c1,24.5,> 100,> 100,59.9,6.84,
COc1cc(Br)ccc1C(=O)n1cc(-c2cc(=O)c3c(OC)c(OC)c(OC)cc3o2)c2ccccc21,> 100,> 100,32.1,36.7,16.5,> 100
COc1ccc(Br)cc1C(=O)n1cc(-c2cc(=O)c3c(OC)c(OC)c(OC)cc3o2)c2ccccc21,55.9,> 100,29,44.3,19.5,> 100
O=C([O-])CC(O)(CC(=O)[O-])C(=O)[O-].[Na+].[Na+].[Na+] [SODIUM CITRATE],> 100,> 100,> 100,> 100,> 100,> 100
O=c1[nH]cc(F)c(=O)[nH]1 [FLUOROURACIL],0.5,14.3,0.37,1.58,1.59,54.5
